According to article PMC10824272 (Biomedicine & pharmacotherapy = Biomedecine & …, 2023):
“Also recorded” adds a separate entry of the source.

Experiments:
SW480^cld2 cells = assay: Cell viability; type: cell-based, human; details: 25 & 50μM
Procedure, shortened: (§1)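 Cells maintained in RPMI plus 10% FBS. Viability read with PrestoBlue reagent per kit protocol after 72 h exposure to test compound.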

[1] = system: pSrc, pAkt, Bcl2, Bcl-xL, survivin, cleaved PARP in SW620 and SW480^cld1 cells; assay: Immunoblotting of signaling and apoptosis markers; type: cell-based, human; details: I-6, SW480^cld1 cells
Procedure, shortened: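 Treated cells (vehicle or 12.5 and 25 μM) lysed. 10–30 μg protein per lane resolved by SDS-PAGE and immunoblotted, with enhanced chemiluminescence detection on film. Antibodies included p-Src (Tyr416), pAkt and total Akt, with GAPDH or β-actin as loading reference.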

SW480 cells = assay: Cell viability; type: cell-based, human; details: even at 25μM
[2] = Plasma pharmacokinetics in mice; type: in vivo
Procedure, shortened: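 I-6 given as a single 1 mg/kg intravenous dose to C57BL6 mice (n=5), with serial blood sampling. PDS-0330 given at 5 mg/kg by oral gavage or IP, with ~100 μl blood drawn from the maxillary vein at 5, 15, 30 min and 1, 2, 4, 6, 8, 24 h. Plasma levels in ng/ml; non-compartmental parameters.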

[3] = Metabolic stability, phase I; type: in vitro ADME, human; details: HLM, phase I metabolism, 60 min
Procedure, shortened: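 Phase I stability in human liver microsomes (20 mg/ml stock), 100 mM potassium phosphate pH 7.4, 10 mM MgCl2, 2 mM NADPH. Mix pre-incubated 10 min at 37 °C. Output is percent parent remaining per time point. Elimination rate constant taken from first-order plot of ln area ratio versus time.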

SW620^1C cells = assay: Anoikis-induced apoptosis assay; type: cell-based, human; details: claudin-1 knockdown SW620^1C
Procedure, shortened: (§2)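 Anoikis induced by plating cells on poly-HEMA-coated culture plates. Apoptosis quantified with a cell death detection ELISA. Parental lines were cultured in RPMI with 10% FBS. Claudin-1-overexpressing SW480 and claudin-1-knockdown SW620 derivatives were used.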

HCT116 cells [4] = assay: Transwell matrigel invasion assay; type: cell-based, human; details: I-6; claudin-1 deficient HCT116
SW480^cld1 cells [5] = assay: Cell viability; type: cell-based, human
Procedure, shortened: (§3)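 Claudin-1-overexpressing SW480cld1 and SW620 cells grown in RPMI with 10% FBS and exposed for 72 hours to a range of test compound concentrations. Viability measured by PrestoBlue reagent. EC50 calculated from the concentration–viability data.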

HCT116 cells [6] = assay: Anoikis-induced apoptosis assay; type: cell-based, human; details: claudin-1 deficient HCT116
SW480^cld1 cells [7] = assay: Transwell matrigel invasion assay; type: cell-based, human; details: I-6; claudin-1 overexpressed SW480^cld1
SW620 cells [8] = assay: Anoikis-induced apoptosis assay; type: cell-based
SW480^cld1 cells [9] = assay: Anoikis-induced apoptosis assay; type: cell-based
Procedure, shortened: as §2

[10] = biological target: T1, claudin-1/Src association (Homo sapiens, UniProt O95832); assay: Proximity ligation assay; type: cell-based
T1 sequence (O95832 1-211): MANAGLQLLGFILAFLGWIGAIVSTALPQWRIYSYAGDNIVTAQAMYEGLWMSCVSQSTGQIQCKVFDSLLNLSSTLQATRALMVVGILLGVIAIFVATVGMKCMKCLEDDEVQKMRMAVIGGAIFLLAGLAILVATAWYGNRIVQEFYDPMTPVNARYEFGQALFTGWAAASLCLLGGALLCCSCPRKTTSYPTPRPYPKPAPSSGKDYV

[11] = system: colon tumoroids from APC^min/+ / claudin-1 mice; assay: Tumoroid culture apoptosis; type: cell-based
Procedure, shortened: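 Colon tumors from APCmin/+/claudin-1 mice washed in ice-cold PBS and digested with collagenase-containing buffer. Single cells pelleted at 200 x g for 3 min, embedded in Matrigel and plated as tumoroids. Tumoroids exposed to test compound alone or with 5 μM 5-FU, then scored for apoptosis.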

SW620 cells [12] = assay: Transwell matrigel invasion assay; type: cell-based, human; details: I-6; claudin-1 overexpressed SW620
SW620 cells [13] = assay: Cell viability; type: cell-based, human
Procedure, shortened: as §3

[14] = Tissue bio-distribution in mice; type: in vivo; details: both, mouse, liver, po, 5 mg/kg
[15] = system: SW480^cld1 xenograft tumor; assay: Subcutaneous xenograft tumor study; type: in vivo, athymic nude mice
Procedure, shortened: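 Cells implanted subcutaneously in athymic nude mice, n = 5 per group, vehicle controls. For SW480cld1 with I-6, once-weekly dosing started 10 days after implantation, once tumors were palpable, for two weeks. Caliper volume over time, formula […]. Ki67 and cleaved PARP by IHC. Behavior and body weight monitored.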

HCT116 cells [16] = assay: Cell viability; type: cell-based, human; details: 25 & 50μM
Procedure, shortened: as §1

[17] = I-6 1mg/kg intravenous, mice, plasma, 1 mg/kg
[18] = both, C57BL6, mouse, plasma, iv, 1 mg/kg

Structure (SMILES): COc1cc2ccccc2cc1C(=O)NC(=S)Nc1ccc(-c2nc3ccccc3[nH]2)cc1 [I-6, N-((4-(1H-benzo[d]imidazol-2-yl)phenyl)carbamothioyl)-3-methoxy-2-naphthamide]
- cell viability (SW480^cld2 cells): no significant impact
- Src phosphorylation [1]: significantly interferes
- impact on SW480 cells (SW480 cells): no significant impact
- time up to which detectable in plasma ([2]; I-6 1mg/kg intravenous, mice): up to 24 h
- AUC0- ∞ [2, 17]: 1207.1 ± 35.6 ng·h/mL
- C0 [2, 17]: 798.3 ± 277.2 ng/mL
- time of plasma peak concentration ([2]; I-6 oral 5mg/kg, mice): 2 h
- AUC(0-t) [2, 18]: 1140 ± 59.6 ng·h/mL
- MRT [2, 18]: 5.6 ± 1.2 h
- half-life [2, 18]: 420 ± 96 min
- AUC(0-inf) ([2]; both, C57BL6, mouse, plasma, iv, 1 mg/kg, AUC0- ∞, I-6 1mg/kg intravenous, mice): 1140 ng·h/mL
- C0 ([2]; both, C57BL6, mouse, plasma, iv, 1 mg/kg, C0, I-6 1mg/kg intravenous, mice): 798 ng/mL
- Vd ([2]; both, C57BL6, mouse, plasma, iv, 1 mg/kg, Vd, I-6 1mg/kg intravenous, mice): 8.4 ± 2.1 L/kg
- Vd ([2]; both, C57BL6, mouse, plasma, iv, 1 mg/kg, Vss, I-6 1mg/kg intravenous, mice): 4.7 ± 1.1 L/kg
- Cmax ([2]; both, mouse, plasma, po, 5 mg/kg): 2.8 ng/mL
- drug remaining after 60 min [3]: 49%
- resistance to anoikis (SW620^1C cells): no effect
- invasion (HCT116 cells [4]): no effect
- cell viability (SW480^cld1 cells [5]; 25 & 50μM, P<0.001): significantly decreases cell viability
- EC50 (SW480^cld1 cells [5]; Homo sapiens, 72 h, read-out: EC50, cell viability): 28.4 µM
- effect with 5-FU on cell growth (SW480^cld1 cells [5]; I-6 0.625μM-20μM with 5-FU 5μM): synergistic effect
- resistance to anoikis (HCT116 cells [6]): no effect
- invasion (SW480^cld1 cells [7]): suppresses invasion
- resistance to anoikis (SW620 cells [8]; claudin-1 overexpressed SW620): inhibition of resistance to anoikis
- effect with 5-FU on anoikis resistance (SW620 cells [8]; co-treatment with 5-FU): synergistic effect
- resistance to anoikis (SW480^cld1 cells [9]; claudin-1 overexpressed SW480^cld1): dramatically inhibits anoikis resistance; also recorded: inhibition of resistance to anoikis
- effect with 5-FU on anoikis resistance (SW480^cld1 cells [9]; co-treatment with 5-FU): synergistic effect
- association of claudin-1 with Src [10]: significantly interferes
- effect with 5-FU on induction of apoptosis in tumoroids ([11]; I-6 25μM with 5-FU 5μM): synergistic effect
- rate of apoptosis in tumoroids ([11]; I-6 25μM, 48 hours): significantly increased
- invasion (SW620 cells [12]): suppresses invasion
- cell viability (SW620 cells [13]; 25 & 50μM, P<0.001): significantly decreases cell viability
- EC50 (SW620 cells [13]; Homo sapiens, SW-620, 72 h, read-out: EC50, cell viability): 24.8 µM
- concentration at 24 h [14]: 65 ng/g
- Ki67 expression in tumors (IHC) ([15]; I-6 10 mg/kg): significantly inhibited
- cleaved PARP in tumors (IHC) ([15]; I-6 10 mg/kg): significantly increased
- tumor volume and weight at necropsy ([15]; I-6 10 mg/kg once/week, vs vehicle): significantly reduced
- effect with 5-FU on development of xenograft tumor ([15]; co-treatment with 5-FU, nude mice): synergistic effect
- mouse behavior or weight ([15]; during I-6 / 5-FU xenograft studies): no obvious changes
- cell viability (HCT116 cells [16]): no significant impact
